The subject of assay [1] is Rattus norvegicus. Put plainly: Analgesic activity in po dosed Charles River rat by tail flick test. It counts as functional. The procedure, abridged:
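Oral dosing of rats, with doses calculated as mg base/kg. Read-out recorded as the number of rats showing analgesia over the number tested.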

Assay [2] relates to Rattus norvegicus. Put plainly: Analgesic activity in ip dosed Charles River rat by tail flick test. It counts as functional. The procedure, abridged: (§1)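 Dosed intraperitoneally as aqueous solutions or Tween-80 suspensions to groups of six or ten rats. Doses expressed as mg base/kg. Read-out recorded as the number of rats showing analgesia over the number tested at each dose.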

For assay [3], the species on record is Rattus norvegicus. Put plainly: Analgesic activity in Charles River rat by tail flick test relative to morphine. The format is functional. The procedure, abridged: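 Rats (groups of six or ten) dosed ip in aqueous solution or Tween-80 suspension, with doses as mg base/kg. Potency expressed relative to morphine, which was taken as unity. Some estimates were based on two doses.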

In assay [4] the test system is Rattus norvegicus. Put plainly: Analgesic activity in Charles River rat at 25 mg/kg, ip by tail flick test. The format is functional, organism-based. Details: dose 25 mg/kg. The gist of the method: as §1
Assay [5] has as its system Rattus norvegicus. Put plainly: Analgesic activity in Charles River rat at 50 mg/kg, ip by tail flick test. The format is functional, organism-based. Details: dose 50 mg/kg. The procedure, abridged:
as §1

ED50, Ratio and Activity data for 19 compounds are collected here from ChEMBL document CHEMBL3272234, “Analgesic agents. 3. New bridged aminotetralins” (1976).

Active and inactive are the calls of the source. The rule behind the calls is not given here.

For `CC(=O)Oc1ccc2c(c1)[C@@]1(C)CCCCC(C2)[C@@H]1N.Cl`, the 50% effective dose (ED50) worked out at 40 mg/kg with Rattus norvegicus [1] and 10 mg/kg in the assay with Rattus norvegicus [2]. Also, in the assay filed under Rattus norvegicus [3], the Ratio amounted to 0.44.
The like results for `COc1ccc2c(c1)[C@@]1(C)CC=CCC(C2)[C@@H]1N.Cl` were, in that order, 6.25 mg/kg, 16.5 mg/kg and 0.27.
Compound `COc1ccc2c(c1)[C@@]1(C)Cc3ccccc3CCC(C2)C1N.O=C(O)/C=C/C(=O)O` (some centres undefined) came in with a 50% effective dose (ED50) with Rattus norvegicus [2] of 25 mg/kg. The result with Rattus norvegicus [4] was inactive.
Consider `Br.C[C@@]12Cc3ccccc3CCC(Cc3ccc(O)cc31)C2N` (some centres undefined), for which the 50% effect level with Rattus norvegicus [2] (ED50) was put at a dose of 25 mg/kg.
Compound `COc1ccc2c(c1)[C@@]1(C)Cc3ccccc3CC(C2)C1N.Cl` (some centres undefined) returned a median effective dose (ED50) in the assay on Rattus norvegicus [2] of 14.5 mg/kg. Further, the Ratio in the assay listed under Rattus norvegicus [3] came out at 0.31.
For the compound `CC[C@@]12CC=CCC(Cc3ccc(OC)cc31)[C@@H]2NC.I`, the ED50 in the assay on Rattus norvegicus [2] came out at 25 mg/kg.
On to `Br.C[C@@]12Cc3ccccc3CC(Cc3ccc(O)cc31)C2N` (some centres undefined), for which the ED50 in the assay with Rattus norvegicus [2] stood at 12.5 mg/kg. The Ratio in the assay listed under Rattus norvegicus [3] stood at 0.35.
For the compound `CC[C@@]12CC=CCC(Cc3ccc(OC)cc31)[C@@H]2N.Cl`, the 50% effective dose (ED50) was determined as 6.25 mg/kg in the assay on Rattus norvegicus [1] and 4.2 mg/kg with Rattus norvegicus [2]. Moreover, the Ratio in the assay listed under Rattus norvegicus [3] worked out at 1.05.
Turning to `CC[C@@]12CC=CCC(Cc3ccc(O)cc31)[C@@H]2N`, the ED50 was 6.25 mg/kg in the assay on Rattus norvegicus [1] and 1.75 mg/kg in the assay with Rattus norvegicus [2]. Also, the Ratio in the assay listed under Rattus norvegicus [3] turned out to be 2.53.
In the assay with Rattus norvegicus [2], `COc1ccc2c(c1)[C@@]1(C)CC=CCC(C2)[C@@H]1N(C)C.Cl` showed a 50% effective dose (ED50) of 50 mg/kg. Further, the outcome in the assay on Rattus norvegicus [5] was inactive.
The compound `Br.C[C@@]12CCCCC(Cc3ccc(O)cc31)[C@@H]2N` returned an ED50 in the assay with Rattus norvegicus [2] of 7.4 mg/kg. Further, the Ratio in the assay filed under Rattus norvegicus [3] stood at 0.6.
Consider `C[C@@]12CCCCC(Cc3ccc(OC(=O)C4CC4)cc31)[C@@H]2N.Cl`, for which the ED50 is 16.5 mg/kg with Rattus norvegicus [1] and 5.5 mg/kg with Rattus norvegicus [2]. In addition, the Ratio in the assay filed under Rattus norvegicus [3] worked out at 0.81.
In the assay on Rattus norvegicus [2], `C[C@@]12CC=CCC(Cc3ccc(O)cc31)[C@@H]2N.Cl` had an ED50 of 6.25 mg/kg. In addition, the Ratio in the assay filed under Rattus norvegicus [3] stood at 1.26.
Regarding `COc1ccc2c(c1)[C@@]1(C)CCCCCC(C2)[C@@H]1[N+](C)(C)[O-].Cl`, the figures for the median effective dose (ED50) with Rattus norvegicus [1] and in the assay with Rattus norvegicus [2] were 16.5 mg/kg and 10 mg/kg, respectively. The Ratio in the assay listed under Rattus norvegicus [3] turned out to be 0.44.
The compound `CC[C@@]12CC=CCC(Cc3ccc(OC)cc31)[C@@H]2N(C)C.Cl` had a 50% effective dose (ED50) in the assay on Rattus norvegicus [2] of 50 mg/kg. Further, the result in the assay with Rattus norvegicus [5] was inactive.
`CC[C@@]12Cc3ccccc3CC(Cc3ccc(OC)cc31)C2N.Cl` (some centres undefined) returned an ED50 in the assay on Rattus norvegicus [2] of 50 mg/kg.
With `CN1CC[C@]23c4c5ccc(O)c4O[C@H]2[C@@H](O)C=C[C@H]3[C@H]1C5` [MORPHINE], in the assay filed under Rattus norvegicus [3], the Ratio was 1.
Take `CCC(=O)O[C@](Cc1ccccc1)(c1ccccc1)[C@H](C)CN(C)C` [PROPOXYPHENE]: it took a dose of 10.4 mg/kg to reach the 50% effect level with Rattus norvegicus [2] (ED50).
The compound `COc1ccc2c(c1)[C@@]1(C)CCCCCC(C2)[C@@H]1N.Cl` showed an ED50 with Rattus norvegicus [2] of 10 mg/kg. Further, the Ratio in the assay filed under Rattus norvegicus [3] came to 0.44.
